The values that follow come from ChEMBL document CHEMBL2413079, “Synthesis of novel psoralen analogues and their in vitro antitumor activity” (2013).

Holding throughout (assay type): functional
The test system of assay [1] is TCC-SUP. Description: Growth inhibition of human TCCSUP cells after 48 hrs by MTS assay. Summed up: (§1)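 Cells grown in DMEM with 10% FBS (15% FBS for TCC-SUP) and 1% penicillin/streptomycin. DMSO stocks freshly diluted in medium; five concentrations tested over 48 h exposure. MTS reagent added for 2 h at 37 °C, 5% CO2, then absorbance read at 490 nm. Viability taken as % of control; GI50 from dose–response curve. Three independent cultures, 4 wells per concentration.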

For assay [2], the system named is HeLa. Description: Growth inhibition of human HeLa cells after 48 hrs by MTS assay. Summed up: as §1
For assay [3], the system named is MDA-MB-231. In words: Growth inhibition of human MDA-MB-231 cells after 48 hrs by MTS assay. To be noted: MDA-MB-231, 48 h. Summed up: as §1

`O=c1ccc2c(ccc3c4ccccc4[nH]c23)o1`: the GI50 in assay [1] turned out to be 27 nM; in assay [2], 46 nM; in assay [3], 230 nM.
For the compound `CCOC(=O)c1cc2c(ccc3c4ccccc4[nH]c23)oc1=O`, the GI50 was found to be 30 nM in assay [1], 37 nM in assay [2] and 413 nM in assay [3].
The like results for `O=C(O)c1cc2c(ccc3c4ccccc4[nH]c23)oc1=O` were, in that order, 18 nM, 47 nM and 265 nM.
Take `Cc1cc(=O)oc2cc3[nH]c4ccccc4c3cc12`: the values for the GI50 in assay [1], in assay [2] and in assay [3] were 66 nM, 42 nM and 78 nM, respectively.
The like results for `Cc1cc(=O)oc2cc3c(cc12)oc1ccccc13` were, in that order, 41 nM, 35 nM and 60 nM.
